Experimental data taken from ChEMBL document CHEMBL2346587, “Design, synthesis, and evaluation of a water-soluble antofine analogue with high antiproliferative and antitumor activity” (Bioorg Med Chem, 2013).
Calls of active or inactive are those of the source. The calls are words filed in the database; no cut-off is given here.

Experiments:
A549 [1] = experiment: Cell cycle arrest in human A549 cells assessed as accumulation at G2/M phase at 400 nM after 24 hrs by flow cytometry (reference value: 22.84 %); type: functional
A549 [2] = experiment: Inhibition of AKT activation in human A549 cells assessed as reduction in c-myc protein expression at 50 to 400 nM after 24 hrs by Western blot analysis; type: cell-based
Procedure, shortened: (§1)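 A549 cells plated at 3 × 10^5 per 60 mm dish, grown 24 h, then exposed to a concentration series for 24 h. Lysed in boiling SDS sample buffer with NaF and orthovanadate; protein by BCA; 25–50 µg run on 8–15% SDS-PAGE, transferred to PVDF, blocked in 5% milk/PBST, primary antibodies overnight at 4 °C, secondary 1–2 h, ECL detection.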

A549 [3] = experiment: Cytotoxicity against human A549 cells after 72 hrs by SRB assay; type: functional, cell-based; conditions: A549, 72 h
Procedure, shortened: (§2)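 SRB growth assay: 5 × 10^3 cells/well exposed to a concentration series for 72 h; fixed in 10% TCA 30 min at 4 °C, stained with 0.4% SRB in 1% acetic acid 30 min, dye dissolved in 10 mM Tris pH 10.0, absorbance at 515 nm. Viability relative to vehicle control; IC50 by non-linear regression; at least three experiments. A549-Pa is a paclitaxel-resistant A549 subline.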

[4] = biological target: T1, ATP-dependent translocase ABCB1 (Homo sapiens, UniProt P08183); experiment: Inhibition of P-gp activity in human paclitaxel-resistant A549 cells potentiation of 10 uM paclitaxel-induced cytotoxicity at 0.2 uM by SRB assay; type: cell-based; conditions: a549, 0.2 µM
Procedure, shortened: (§3)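 A549-Pa cells plated at 5 × 10^4 cells/well and co-treated for 48 h with the compound (0–200 nM) plus paclitaxel or gefitinib; growth inhibition by SRB assay. Combination index computed at the 50% inhibition level as CI = D1/(Dx)1 + D2/(Dx)2, comparing combined versus single-agent concentrations.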

[5] = biological target: T1, ATP-dependent translocase ABCB1; experiment: Inhibition of P-gp activity in human paclitaxel-resistant A549 cells potentiation of 5 uM gefitinib-induced cytotoxicity at 0.1 uM by SRB assay; type: cell-based; conditions: a549, 0.1 µM; procedure, shortened: as §3
[6] = biological target: T1, ATP-dependent translocase ABCB1; experiment: Inhibition of P-gp activity in human paclitaxel-resistant A549 cells assessed as rhodamine 123 accumulation at 50 nM after 72 hrs by FACS analysis (reference value: 14.4 %); type: cell-based; design: scale not given: the % may be the effect or the level left; conditions: a549, 72 h, 0.05 µM
A549 [7] = experiment: Cell cycle arrest in human A549 cells assessed as accumulation at S phase at 200 nM after 24 hrs by flow cytometry (reference value: 13.38 %); type: functional
[8] = biological target: TCF4/beta-catenin (Homo sapiens) (UniProt P35222+Q9NQB0); experiment: Inhibition of transcription activity of […]/TCF4 (unknown origin) expressed in HEK293 cells after 24 hrs by luciferase reporter gene assay; type: cell-based
Procedure, shortened: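 HEK293 cells were co-transfected for 24 h with 100 ng TOPflash β-catenin/Tcf reporter and 5 ng pRL-SV40. Graded compound concentrations were then added for 24 h. Firefly activity was read with a dual-luciferase system and normalized to Renilla. Significance was tested against DMSO control.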

A549 [9] = experiment: Antitumor activity against human A549 cells xenografted in athymic nu/nu BALB/c mouse assessed as inhibition of tumor growth at 10 mg/kg, ip administered 35 days post-implantation 3 times a week relative to control; type: functional; conditions: 840 h, route intraperitoneal, read-out: TGI
Procedure, shortened: (§4)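 Female athymic BALB/c nu/nu mice, six weeks old; 2 × 10^6 A549 or A549-Pa cells in 0.1 mL RPMI injected s.c. into right flank on day 0. Dosing began at 95–100 mm3 tumour volume: drug in 1% cremophore in PBS given i.p. three times weekly; controls got vehicle; five mice/group. Tumour volume tracked every 3–5 days; tumours excised and weighed at end; sections immunostained for Ki-67.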

[10] = Inhibition of Wnt signaling in human A549 cells assessed as reduction in cyclin D1 protein expression at 50 to 400 nM after 24 hrs by Western blot analysis; type: cell-based
Procedure, shortened: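 A549 cells were seeded at 3 × 10^5 per 60 mm dish, grown 24 h, then given graded compound concentrations for 24 h. Lysis was in boiling SDS buffer, with BCA protein assay. 25–50 µg per lane was run on 8–15% SDS-PAGE and blotted to PVDF. Primary antibodies (1:1000–1:2000) went on overnight at 4 °C, then secondary and ECL read-out.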

A549 [11] = experiment: Cell cycle arrest in human A549 cells assessed as accumulation at sub-G1 phase at 200 nM after 24 hrs by flow cytometry (reference value: 1.40 %); type: functional
A549 [12] = experiment: Inhibition of AKT/c-myc signaling in human A549 cells assessed as reduction in CDK4 protein expression at 50 to 400 nM after 24 hrs by Western blot analysis; type: cell-based; procedure, shortened: as §1
A549 [13] = experiment: Inhibition of P-gp protein expression level in human paclitaxel-resistant A549 cells at 50 to 200 nM after 48 hrs by Western blot analysis; type: functional, cell-based
Procedure, shortened: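 A549-Pa cells, with parent A549 for comparison, were exposed to compound for 48 h. Lysates were made in boiling SDS sample buffer and protein measured by BCA. Equal protein (25–50 µg) was run on 8–15% SDS-PAGE, transferred to PVDF and blocked in 5% milk/PBST. Anti-P-gp primary was applied overnight at 4 °C, then secondary antibody and ECL detection.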

A549 [14] = experiment: Inhibition of AKT/c-myc signaling in human A549 cells assessed as reduction in cyclin E protein expression at 50 to 400 nM after 24 hrs by Western blot analysis; type: cell-based; procedure, shortened: as §1
[15] = biological target: T1, ATP-dependent translocase ABCB1; experiment: Inhibition of P-gp activity in human […] A549 cells potentiation of 10 uM paclitaxel-induced cytotoxicity at 0.2 uM by SRB assay; type: cell-based; conditions: a549, 0.2 µM
A549 [16] = experiment: Cell cycle arrest in human A549 cells assessed as accumulation at G2/M phase at 200 nM after 24 hrs by flow cytometry (reference value: 22.84 %); type: functional
A549 [17] = experiment: Antitumor activity against paclitaxel-resistant human A549 cells xenografted in athymic nu/nu BALB/c mouse assessed as inhibition of tumor growth at 10 mg/kg, ip administered 35 days post-implantation 3 times a week relative to control; type: functional; conditions: 840 h, route intraperitoneal, read-out: TGI; procedure, shortened: as §4
A549 [18] = experiment: Cytotoxicity against human paclitaxel-resistant A549 cells after 72 hrs by SRB assay; type: functional, cell-based; conditions: A549, 72 h; procedure, shortened: as §2
A549 [19] = experiment: Antitumor activity against paclitaxel-resistant human A549 cells xenografted in athymic nu/nu BALB/c mouse assessed as inhibition of tumor growth at 5 mg/kg, ip administered 35 days post-implantation 3 times a week relative to control; type: functional; conditions: 840 h, route intraperitoneal, read-out: TGI; procedure, shortened: as §4
A549 [20] = experiment: Antitumor activity against human A549 cells xenografted in athymic nu/nu BALB/c mouse assessed as inhibition of tumor growth at 5 mg/kg, ip administered 35 days post-implantation 3 times a week relative to control; type: functional; conditions: 840 h, route intraperitoneal, read-out: TGI; procedure, shortened: as §4
[21] = biological target: T1, ATP-dependent translocase ABCB1; experiment: Inhibition of P-gp activity in paclitaxel-resistant human A549 cells potentiation of 2.5 uM paclitaxel-induced cytotoxicity at 0.05 uM by SRB assay; type: cell-based; conditions: a549, 0.05 µM; procedure, shortened: as §3
A549 [22] = experiment: Inhibition of AKT/mTOR signaling in human A549 cells assessed as inhibition of eIF4E phosphorylation at 50 to 400 nM after 24 hrs by Western blot analysis; type: cell-based; procedure, shortened: as §1

T1 sequence (P08183 whole entry): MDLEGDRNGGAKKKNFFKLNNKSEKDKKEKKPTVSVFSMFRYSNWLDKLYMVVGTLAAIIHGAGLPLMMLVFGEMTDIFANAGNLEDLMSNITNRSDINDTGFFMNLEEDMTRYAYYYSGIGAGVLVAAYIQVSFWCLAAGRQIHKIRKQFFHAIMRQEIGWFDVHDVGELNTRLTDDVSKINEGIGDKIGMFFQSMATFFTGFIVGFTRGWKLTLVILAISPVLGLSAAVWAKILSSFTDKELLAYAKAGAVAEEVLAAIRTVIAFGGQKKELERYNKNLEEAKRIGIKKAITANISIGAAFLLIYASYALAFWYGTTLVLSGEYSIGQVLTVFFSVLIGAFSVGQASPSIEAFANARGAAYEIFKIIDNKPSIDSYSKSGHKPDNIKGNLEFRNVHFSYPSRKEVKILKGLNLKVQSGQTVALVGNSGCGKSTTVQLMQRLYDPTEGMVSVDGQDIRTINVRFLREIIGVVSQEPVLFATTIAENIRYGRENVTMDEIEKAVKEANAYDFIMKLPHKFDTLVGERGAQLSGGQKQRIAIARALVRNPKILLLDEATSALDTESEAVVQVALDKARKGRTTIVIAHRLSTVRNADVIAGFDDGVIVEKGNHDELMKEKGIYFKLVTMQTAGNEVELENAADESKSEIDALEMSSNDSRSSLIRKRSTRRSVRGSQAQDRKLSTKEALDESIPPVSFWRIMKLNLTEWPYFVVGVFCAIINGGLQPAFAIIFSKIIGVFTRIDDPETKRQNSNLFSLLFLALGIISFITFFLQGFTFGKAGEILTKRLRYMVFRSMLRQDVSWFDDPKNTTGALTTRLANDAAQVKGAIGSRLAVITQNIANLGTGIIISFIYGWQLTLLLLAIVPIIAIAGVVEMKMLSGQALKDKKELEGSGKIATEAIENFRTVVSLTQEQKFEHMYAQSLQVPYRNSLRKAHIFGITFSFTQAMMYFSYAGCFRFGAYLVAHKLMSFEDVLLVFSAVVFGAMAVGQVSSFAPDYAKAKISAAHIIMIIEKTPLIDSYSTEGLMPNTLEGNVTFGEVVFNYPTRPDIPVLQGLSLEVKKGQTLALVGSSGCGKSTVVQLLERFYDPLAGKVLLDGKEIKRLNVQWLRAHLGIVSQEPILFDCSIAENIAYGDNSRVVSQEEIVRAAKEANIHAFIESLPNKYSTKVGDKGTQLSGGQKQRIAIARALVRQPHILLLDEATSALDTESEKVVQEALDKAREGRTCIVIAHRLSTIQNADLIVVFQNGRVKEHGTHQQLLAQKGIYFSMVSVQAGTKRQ

**Q.** What does the source list for `COc1ccc2c3c(c4cc(OC)c(OC)cc4c2c1)C[C@@]1(CO)CCCN1C3`?
**A.** Activity (A549 [1]): 20.41%; inhibition (A549 [2]): Active; IC50 (A549 [3]): 120 nM; fractional inhibitory concentration index (FICI) [4]: 0.413; fractional inhibitory concentration index (FICI) [5]: 0.523; Activity [6]: 28.7%; Activity (A549 [7]): 10.94%; inhibition [8]: Dose-dependent effect; inhibition in vivo at 10 mg/kg (A549 [9]): 60.7%; inhibition [10]: Active; Activity (A549 [11]): 1.29%; inhibition (A549 [12]): Active; inhibition (A549 [13]): Active; inhibition (A549 [14]): Active; fractional inhibitory concentration index (FICI) [15]: 1.002; Activity (A549 [16]): 18.33%; inhibition in vivo at 10 mg/kg (A549 [17]): 54.8%; IC50 (A549 [18]): 200 nM; inhibition in vivo at 5 mg/kg (A549 [19]): 38.4%; inhibition in vivo at 5 mg/kg (A549 [20]): 54.9%; fractional inhibitory concentration index (FICI) [21]: 0.242; inhibition (A549 [22]): Active
